Measured values published in publication PMC7089611 (Febs Letters, 2012).

B1: N245–376: truncated C‐terminal domain of the HCoV‐229E N protein, extended C‐terminal tail that includes residue 376 (protein)
chain: QKPRWKRQPNDDVTSNVTQCFGPRDLDHNFGSAGVVANGVKAKGYPQFAELVPSTAAMLFDSHIVSKESGNTVVLTFTTRVTVPKDHPHLGKFLEELNAFTREMQQHPLLNPSALEFNPSQTSPATAEPVRD
modifications: left off: His6, C-terminal, state not stated
B2: N245–389: truncated C‐terminal domain of the HCoV‐229E N protein, extended C‐terminal tail that includes residue 389 (protein)
chain: QKPRWKRQPNDDVTSNVTQCFGPRDLDHNFGSAGVVANGVKAKGYPQFAELVPSTAAMLFDSHIVSKESGNTVVLTFTTRVTVPKDHPHLGKFLEELNAFTREMQQHPLLNPSALEFNPSQTSPATAEPVRDEVSIETDIIDEVN
modifications: left off: His6, C-terminal, state not stated
B3: N245–370: truncated C‐terminal domain of the HCoV‐229E N protein, extended C‐terminal tail that includes residue 370 (protein)
chain: QKPRWKRQPNDDVTSNVTQCFGPRDLDHNFGSAGVVANGVKAKGYPQFAELVPSTAAMLFDSHIVSKESGNTVVLTFTTRVTVPKDHPHLGKFLEELNAFTREMQQHPLLNPSALEFNPSQTSPAT
modifications: left off: His6, C-terminal, state not stated
B4: N245–382: truncated C‐terminal domain of the HCoV‐229E N protein, extended C‐terminal tail that includes residue 382 (protein)
chain: QKPRWKRQPNDDVTSNVTQCFGPRDLDHNFGSAGVVANGVKAKGYPQFAELVPSTAAMLFDSHIVSKESGNTVVLTFTTRVTVPKDHPHLGKFLEELNAFTREMQQHPLLNPSALEFNPSQTSPATAEPVRDEVSIET
modifications: left off: His6, C-terminal, state not stated

How the values were obtained:
[1] = type: physicochemical; details: CD at 220 nm, protein 7 μM, 50 mM Tris–HCl pH 7.5, 150 mM NaCl, 0.1% β‐mercaptoethanol
[2] = Secondary structural content by CD spectroscopy; type: physicochemical; details: 25 °C, protein 5 μM, 50 mM Tris–HCl pH 7.5, 150 mM NaCl, 0.1% β‐mercaptoethanol, CDSSTR
[3] = tested on: C‐terminal domain of the HCoV‐229E N protein; assay: Sedimentation velocity analytical ultracentrifugation: self-association; type: binding; details: N245–389 in the absence of the C‐terminal tail peptide
Outline: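 C-terminal His6-tagged N-protein domain (residues 245–389) was bacterially expressed (1 mM IPTG, 37 °C, 6 h) and purified on Ni–NTA. Runs were at 20 °C and 42,000 rpm, read at 280 nm every 420 s, at 50, 30 and 10 μM protein in 50 mM Tris–HCl pH 7.5, 150 mM NaCl, 0.1% β-mercaptoethanol. Data were fit to a continuous size distribution (0.1–20.0 S).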

Molecule | melting temperature (Tm) [1] | Disordered (random coil) content [2] [%] | Helix content [2] [%] | Sheet content [2] [%] | Turn content [2] [%] | S-value of dimer ([3]; 20 °C, dimer) | S-value of octamer ([3]; 20 °C, octamer) | S-value of tetramer ([3]; 20 °C, tetramer) | molecular mass corresponding to S-value, dimer ([3]; dimer) [kDa] | molecular mass corresponding to S-value, octamer ([3]; octamer) [kDa] | molecular mass corresponding to S-value, tetramer ([3]; tetramer) [kDa]
B1 | 36.7 °C | 15 | 47 | 22 | 16 | – | – | – | – | – | –
B2 | above 70 °C | 13 | 45 | 26 | 16 | approximately 2.85 | ~7.75 | ~5.30 | 31 | 131 | 69
B3 | 36.2 °C | 17 | 46 | 23 | 14 | – | – | – | – | – | –
B4 | above 70 °C | 13 | 43 | 25 | 19 | – | – | – | – | – | –
